Assay results published in ChEMBL document CHEMBL2169769, “Synthesis and biological characterization of protease-activated prodrugs of doxazolidine” (J Med Chem, 2012).

How the values were obtained:
[1] = Cytotoxicity against human L3.6PL cells incubated for 24 hrs measured after 5 days in presence of 0.2 U human plasmin; type: functional, cell-based
Procedure, shortened: (§1)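 Cells seeded 1000/well, adhered overnight, then serum-free medium with or without plasmin, trypsin, cathepsin B or papain (0.2 U/well), aprotinin (5 µM) or protease inhibitor cocktail (1X). Prodrug 2000–1 nM final, 24 h; then complete medium up to 5 days or control 80% confluence. Formalin fixed, crystal violet, A582; % of control fit to variable-slope sigmoid for IC50.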

[2] = Cytotoxicity against human L3.5.cells incubated for 24 hrs measured after 5 days in presence of 0.2 U human plasmin; type: functional, cell-based; procedure, shortened: as §1
[3] = system: MCF7; test: Drug uptake in human MCF7 cells increase in compound uptake-induced anthracycline fluorescence in presence of plasmin at 0.5 uM after 4 to 5 hrs by flow cytometry relative to untreated control; type: ADME, cell-based; conditions: mcf7, 0.5 µM
Procedure, shortened: (§2)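 MCF-7 or MiaPaCa-2 plated 250,000/well, adhered overnight, switched to serum-free medium with 0.5 µM prodrug alone or plus 0.2 U human plasmin (final) for up to 5 h. Trypsinised cells read by flow cytometry (FL3) for anthracycline fluorescence; mean values expressed as fold over untreated cells.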

[4] = Cytotoxicity against human L3.3 cells incubated for 24 hrs measured after 5 days in presence of 0.2 U human plasmin; type: functional, cell-based; procedure, shortened: as §1
[5] = system: HEK-293T; test: Cytotoxicity against human HEK293T cells incubated for 24 hrs measured after 5 days in presence of 0.2 U human plasmin; type: cell-based; procedure, shortened: as §1
[6] = system: SHP77; test: Cytotoxicity against doxorubicin-resistant human SHP77 cells incubated for 24 hrs measured after 5 days in presence of 0.2 U human plasmin; type: functional, cell-based; procedure, shortened: as §1
[7] = system: BXPC-3; test: Cytotoxicity against human BxPC3 cells incubated for 24 hrs measured after 5 days in presence of 0.2 U human plasmin; type: functional, cell-based; procedure, shortened: as §1
[8] = Cytotoxicity against human L3.3 cells incubated for 24 hrs measured after 5 day; type: functional, cell-based; procedure, shortened: as §1
[9] = system: HEK-293T; test: Cytotoxicity against human HEK293T cells incubated for 24 hrs measured after 5 day; type: cell-based; procedure, shortened: as §1
[10] = system: MCF7; test: Cytotoxicity against human MCF7 cells incubated for 24 hrs measured after 5 days in presence of complete protease inhibitor cocktail; type: functional, cell-based; procedure, shortened: as §1
[11] = system: MCF7; test: Cytotoxicity against human MCF7 cells incubated for 24 hrs measured after 5 days in presence of 0.2 U cathepsin B; type: functional, cell-based; procedure, shortened: as §1
[12] = system: MCF7; test: Cytotoxicity against human MCF7 cells incubated for 24 hrs measured after 5 days in presence of 0.2 U trypsin; type: functional, cell-based; procedure, shortened: as §1
[13] = system: MIA PaCa-2; test: Cytotoxicity against human MIAPaCa2 cells incubated for 24 hrs measured after 5 days in presence of complete protease inhibitor cocktail; type: functional, cell-based; procedure, shortened: as §1
[14] = system: MIA PaCa-2; test: Cytotoxicity against human MIAPaCa2 cells incubated for 24 hrs measured after 5 days in presence of 5 uM aprotinin; type: functional, cell-based; procedure, shortened: as §1
[15] = system: MIA PaCa-2; test: Cytotoxicity against human MIAPaCa2 cells incubated for 24 hrs measured after 5 days in presence of 0.2 U papain; type: functional, cell-based; procedure, shortened: as §1
[16] = Prodrug conversion assessed as release dozax at 50 uM at pH 7.4 in PBS buffer in absence of human plasmin after 24 hrs by RP-HPLC; type: ADME; conditions: pH 7.4, 24 h
Procedure, shortened: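 Enzyme-free control: 50 µM prodrug in PBS at 37 °C over 24 h, RP-HPLC monitoring dox at 480 nm.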

[17] = target: Cathepsin B (Homo sapiens) (UniProt P07858); test: Activity of human cathepsin B assessed as compound hydrolysis measuring enzyme specific activity at 50 uM at pH 6.5 in PBS buffer containing 10 mM N-acetylcysteine by RP-HPLC
Procedure, shortened: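 Specific activity from hydrolysis time courses at 37 °C with 50 µM substrate. Plasmin in PBS pH 7.4; cathepsin B diluted two-fold in PBS-NAC, reacted in PBS-NAC (10 mM N-acetylcysteine) pH 6.5. Ethanol-quenched aliquots, protein precipitated at −20 °C, RP-HPLC at 480 nm tracking dox release. Linear least-squares slope used; 1 U = 1 µM substrate hydrolysed per min.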

[18] = target: Cathepsin B (Homo sapiens) (UniProt P07858); test: Activity of human cathepsin B assessed as enzyme catalytic efficiency for compound hydrolysis at 50 uM at pH 6.5 in PBS buffer containing 10 mM N-acetylcysteine by RP-HPLC
Procedure, shortened: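 Michaelis-Menten kinetics, substrate 10–400 µM at 37 °C. Plasmin: 0.2 U, PBS pH 7.4, 4 min. Cathepsin B: 0.08 U, PBS-NAC pH 6.5, 20 min. Quenched with equal volume ethanol, −20 °C ≥2 h, centrifuged, supernatant RP-HPLC at 480 nm. Rates (µM/min) fit by non-linear least squares; triplicates.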

[19] = species on record: Bos taurus; test: Activity of bovine trypsin assessed as enzyme specific activity for compound hydrolysis
Procedure, shortened: (§3)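 50 µM prodrug incubated at 37 °C with enzyme: trypsin in PBS; papain diluted two-fold in PBS-NAC (PBS + 10 mM N-acetylcysteine), reacted in PBS-NAC pH 6.5. Aliquots quenched in equal volume ethanol, −20 °C ≥2 h, centrifuged; supernatant RP-HPLC at 480 nm for substrate loss and dox gain. Slope of linear fit gives activity; 1 U = 1 µM prodrug hydrolysed per min.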

[20] = target: T1, Papain (Carica papaya) (UniProt P00784); test: Activity of papaya papain assessed as compound hydrolysis measuring enzyme specific activity at 50 uM at pH 6.5 in PBS buffer containing 10 mM N-acetylcysteine by RP-HPLC; procedure, shortened: as §3
T1 sequence (whole entry): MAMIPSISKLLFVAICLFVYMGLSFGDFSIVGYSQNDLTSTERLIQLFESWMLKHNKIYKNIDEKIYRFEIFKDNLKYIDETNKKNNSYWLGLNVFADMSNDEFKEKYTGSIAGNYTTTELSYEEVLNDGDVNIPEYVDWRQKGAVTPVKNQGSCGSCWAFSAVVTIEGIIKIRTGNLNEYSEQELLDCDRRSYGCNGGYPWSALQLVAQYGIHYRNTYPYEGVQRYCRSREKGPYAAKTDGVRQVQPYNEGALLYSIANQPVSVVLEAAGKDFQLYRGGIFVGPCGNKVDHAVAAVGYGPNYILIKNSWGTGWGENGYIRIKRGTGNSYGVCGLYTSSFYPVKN

[21] = species on record: Homo sapiens; test: Selectivity ratio of Kcat of human plasmin to Kcat of human cathepsin B
Procedure, shortened: (§4)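 Michaelis–Menten kinetics with human enzymes and substrate at 10–400 µM, 37 °C. Plasmin: 0.2 U in PBS pH 7.4 for 4 min. Cathepsin B: 0.08 U in PBS with 10 mM N-acetylcysteine, pH 6.5, for 20 min. Quenched with ethanol, held at −20 °C ≥2 h, centrifuged. Dox release read by RP-HPLC at 480 nm. Rates (µM/min) fit by non-linear least squares; triplicate.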

[22] = species on record: Homo sapiens; test: Selectivity ratio of catalytic efficiency of human plasmin to catalytic efficiency of human cathepsin B; procedure, shortened: as §4
[23] = system: MIA PaCa-2; test: Cytotoxicity against human MIAPaCa2 cells incubated for 24 hrs measured after 5 days; type: functional, cell-based; procedure, shortened: as §1
[24] = system: MCF7; test: Cytotoxicity against human MCF7 cells incubated for 24 hrs measured after 5 days; type: functional, cell-based; procedure, shortened: as §1
[25] = system: MIA PaCa-2; test: Cytotoxicity against human MIAPaCa2 cells incubated for 24 hrs measured after 5 days in presence of 0.2 U plasmin; type: functional, cell-based; procedure, shortened: as §1
[26] = system: MIA PaCa-2; test: Cytotoxicity against human MIAPaCa2 cells incubated for 24 hrs measured after 5 days in presence of 0.2 U trypsin; type: functional, cell-based; procedure, shortened: as §1
[27] = system: MCF7; test: Drug uptake in human MCF7 cells increase in compound uptake-induced anthracycline fluorescence in absence of plasmin at 0.5 uM up to 5 hrs by flow cytometry relative to untreated control; type: ADME, cell-based; conditions: mcf7, 5 h; procedure, shortened: as §2

COc1cccc2c1C(=O)c1c(O)c3c(c(O)c1C2=O)C[C@@](O)(C(=O)CO)C[C@@H]3O[C@H]1C[C@H]2[C@H](OCN2C(=O)OCc2ccc(NC(=O)[C@H](CCCCN)NC(=O)[C@H](Cc3ccccc3)NC(=O)[C@@H](C)NC(=O)CNC(C)=O)cc2)[C@H](C)O1.O=P(O)(O)O
IC50 [1]: 3.16 nM | IC50 [2]: 2.63 nM | fold change (FC) [3]: 7 | IC50 [4]: 3.98 nM | IC50 [5]: 3.02 nM | IC50 [6]: 29.5 nM | IC50 [7]: 39.8 nM | IC50 [8]: 251 nM | IC50 [9]: 200 nM | IC50 [10]: 251 nM | IC50 [11]: 120 nM | IC50 [12]: 31.6 nM | IC50 [13]: 398 nM | IC50 [14]: 282 nM | IC50 [15]: 69.2 nM | Stability [16]: Stable | Activity [17]: 1040 U/mg | Activity [18]: 4.59 ×10³ /M/s | Activity [19]: 4340 U/mg | Activity [20]: 890 U/mg | Ratio [21]: 5 | Ratio [22]: > 3 | IC50 [23]: 251 nM | IC50 [24]: 200 nM | IC50 [25]: 23.4 nM | IC50 [26]: 26.3 nM | fold change (FC) [27]: 2
